Bioassay records (PubChem)
KCNK3 block = human KCNK3 channel inhibition, primary screen; O14649; CHO-KCNK3 thallium flux, FluxOR fluorescence; active compounds read low; B-score at 10 µM; hit rate 0.84% among 340,000; AID 602410;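 active = B-score under library mean minus 4 SD, starting fluorescence ratio at most library mean plus 5 SD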;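 also: more negative B-score means stronger inhibition of thallium flux through KCNK3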
KCNQ1 block = human KCNQ1 channel inhibition; CHO-K1 KCNQ1, FluxOR thallium flux fluorescence; active compounds read high; B-score at 10 µM; hit rate 1.3% among 310,000; AID 2642;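 active = compounds whose thallium flux B-score, printed positive for inhibition, exceeds three library SD while starting fluorescence stays within three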;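 also: channel opened by potassium depolarization with thallium stimulus after 20 min compound exposure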
hERG rescue = compounds protecting human hERG from proarrhythmic drug block; Q12809; hit rate 0.51% among 310,000; CHO-hERG, FluxOR thallium flux, dofetilide IC70 present; AID 1511; activation (rescue from dofetilide block), less the hit threshold, % at 10 µM;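 active = activation above the mean of controls blocked by dofetilide plus 5 SD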;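 also: thallium influx through hERG after potassium depolarization seen as dye fluorescence rise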
Kir21 inh = inhibitors of mouse Kir2.1 inward-rectifier potassium channel. P35561. HEK293-Kir2.1, FluxOR thallium flux fluorescence; active compounds read low. B-score at 10 µM. hit rate 0.85% among 310,000;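 active = fluorescence ratio B-score at or below minus 3 SD of library scores, with starting-brightness B-score within 2 SD, cut at about -4.2 in these data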;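 also: channel flux triggered by added potassium and thallium sulfate stimulus; B-score of peak minus minimum fluorescence over baseline after thallium stimulus; more negative B-score means stronger Kir2.1 block with less thallium influx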
Target sequence (P35561 whole entry, looked up): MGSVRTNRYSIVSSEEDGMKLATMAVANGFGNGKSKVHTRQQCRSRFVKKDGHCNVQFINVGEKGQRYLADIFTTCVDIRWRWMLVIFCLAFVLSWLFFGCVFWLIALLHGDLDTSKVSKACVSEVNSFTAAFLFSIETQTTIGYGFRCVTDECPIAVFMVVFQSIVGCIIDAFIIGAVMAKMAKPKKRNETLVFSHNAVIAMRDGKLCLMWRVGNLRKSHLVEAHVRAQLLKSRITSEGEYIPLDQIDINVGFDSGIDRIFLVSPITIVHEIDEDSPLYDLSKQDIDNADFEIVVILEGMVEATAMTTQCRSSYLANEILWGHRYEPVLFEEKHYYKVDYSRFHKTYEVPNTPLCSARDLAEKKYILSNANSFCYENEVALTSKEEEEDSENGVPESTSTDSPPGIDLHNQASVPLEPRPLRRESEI
KCNK9 block = blocks the human KCNK9 two-pore domain potassium channel; Q9NPC2; HEK293 KCNK9, FluxOR thallium flux fluorescence; active compounds read low; B-score at 10 µM; hit rate 1.2% among 310,000;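 active = ratio B-score over 3 SD below the library mean, with starting fluorescence within 5 SD of its mean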;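 also: negative B-score means less thallium flux so channel inhibition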
KCNQ1 act = potentiates or activates the human KCNQ1 potassium channel | P51787 | B-score at 10 µM | hit rate 0.35% among 310,000 | CHO-K1 KCNQ1, thallium flux FluxOR fluorescence; active compounds read high;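 active = fluorescence ratio B-score, a plate-corrected score, at least three library SD, with initial intensity B-score within 5 SD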
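Medium – assay buffer, equal DMSO in all wells · Material – CHO-K1 cell line with stable KCNQ1 potassium channel expression · Signal – kinetic FluxOR thallium fluorescence, 10-s 1-Hz baseline, 110-s post-stimulus read · Compound – single concentration per compound, DMSO matched to controls · Schedule – 37 °C overnight plating, 90-min dark dye load, 20-min compound pretreatment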
* = called active by the depositor; i = inactive; nt = not tested or not shown. The list is not random: actives were taken first. Their share in the collection is about 3.8%.

SMILES	KCNK3 block	KCNQ1 block	hERG rescue	Kir21 inh	KCNK9 block	KCNQ1 act
CC(c1ccccc1F)n1cc(C(=O)NCCCc2nc3ccccc3[nH]2)nn1 (stereo not drawn)	i	i	-4	-0.15	i	i
COc1ccc(C2NC(c3ccc(OC)c(OC)c3OC)C(C)C(=O)C2C)c(OC)c1OC (stereo not drawn)	i	i	-2	-0.03	i	10*
O=C1CSC(=S)N1/N=C/c1ccc(O)c(O)c1O	i	i	-2	0.05	i	i
Cc1noc(/C=C/c2ccc(-c3ccccc3Cl)o2)c1[N+](=O)[O-]	i	7*	-6	0.76	i	i
Cc1ccc(NC(=O)C2CCCN(S(=O)(=O)c3cccnc3)C2)c(C)c1 (stereo not drawn)	i	i	-8	0.73	i	i
O=C(C[C@H]1C/C=C\CC[C@@H](Cc2ccc(F)cc2)C(=O)OCCNC1=O)NCCO	i	nt	nt	nt	nt	nt
Cc1cccc(CN2CCCC(C(=O)Nc3ccccc3Oc3cccnc3)C2)c1 (stereo not drawn)	i	i	-3	-5.5*	i	i
Cc1onc(-c2ccccc2)c1CNS(=O)(=O)c1ccccc1[N+](=O)[O-]	i	i	-6	-6.9*	i	i
Cc1[nH]n(-c2cccc3ccccc23)c(=O)c1/C=N/c1sc2c(c1C#N)CCC2	i	i	2	0.58	i	11*
COc1ccccc1N1CCN(C2CCCN(S(=O)(=O)c3ccc(C)cc3)C2)CC1 (stereo not drawn)	i	i	-13	1	i	i
CCN(CC)c1nc2ccccc2c(N)c1-c1ccccc1	i	i	-11	-5.1*	i	i
O=C(NC(=S)N1CCN(c2ccc(C(F)(F)F)cc2[N+](=O)[O-])CC1)c1cccs1	i	i	3	0.02	i	10*
c1csc(-c2nc3ccccn3c2NC2CCCCC2)c1	i	i	-7	-0.75	i	i
Cc1ccc2c(c1)c1c3n2CCN(C(=O)CCl)C3CCC1 (stereo not drawn)	i	i	-15	-8.8*	i	i
Cc1cccc2c1N(C(=O)c1ccco1)C(C)(C)c1ssc(=S)c1-2	i	i	-7	0.05	i	i
COc1ccccc1CNS(=O)(=O)c1cc(C(=O)NCC2CCCO2)c(Cl)cc1Cl (stereo not drawn)	i	nt	nt	nt	nt	nt
Cc1ccc(C)c(NC(=O)c2ccccc2C(=O)c2ccccc2)c1	nt	i	-12	-2.1	-10*	i
CCCCNC(=O)/C(C#N)=c1\s/c(=C\c2ccccc2OC(F)F)c(=O)n1CCCOC	i	7*	-9	-1.1	i	i
O=C1/C(=C/c2ccc(N3CCOCC3)o2)SC(=Nc2ccccc2)N1CCc1c[nH]c2ccccc12	i	7*	-29	-0.02	i	i
CCN(C(=S)NC(=O)c1ccccc1Br)C1CCCCC1	i	i	57*	-2.2	i	36*
O=C1CCC(c2ccc(-n3ccnc3)cc2)=NN1	i	i	-6	-0.73	i	33*
Cc1cc(C)c(C#N)c(N2CCN(Cc3ccccc3)CC2)n1	i	i	-9	-4.5*	i	i
Cc1ccc(NC(=O)c2ncn(CCCN3CCN(Cc4cccc5ccccc45)CC3)n2)cc1C	i	nt	nt	nt	nt	nt
Cc1ccc(N2NC(=O)/C(=C\c3cc4c(cc3[N+](=O)[O-])OCO4)C2=O)cc1C	i	i	-7	-6.5*	i	i
NNC(=O)c1cc2sccc2s1	i	i	-7	0.96	i	i
SMILES	KCNK3 block	KCNQ1 block	hERG rescue	Kir21 inh	KCNK9 block	KCNQ1 act
CCOc1ccc(S(=O)(=O)N2CCC(C(=O)NCc3ccncc3)CC2)cc1Cl	i	i	-4	1.6	i	i
COc1cccc(Oc2ccc(C(F)(F)F)cc2NC(=O)c2cccc(F)c2)c1	i	i	-12	-0.26	i	i
CCC(C)(C)n1nnnc1C(c1cc(OC)c(OC)c(OC)c1)N1CCN(c2ccccc2)CC1 (stereo not drawn)	i	i	-7	0.03	i	i
CCN(CC)CCCN=Cc1c(O)n(Cc2ccccc2)c(=O)c2ccccc12	i	i	-5	-1.6	i	i
CCOC(=O)/C(=C/C=C1\Sc2cc(C)c(C)cc2N1CC)C(C)=O	i	13*	-37	-11	i	i
Cc1ccccc1NC(=O)c1cccc2c1C(=O)N(C1CCCCC1)C2	i	i	-9	-1	i	i
CCOC(=O)C1=C(COC(=O)CCOc2ccc(C)cc2)NC(=O)NC1C (stereo not drawn)	i	i	-11	1.4	i	i
CC(C)(C)S(=O)N1Cc2cn(Cc3ccccc3)c(=O)cc2[C@H]1CCO (stereo partly drawn)	i	nt	nt	nt	nt	nt
CCOC(=O)c1c(C)[nH]c(C)c1C(=O)CSc1nc2ccccc2n1CCC#N	i	i	-11	-0.39	i	i
C/C(=N\N=C(c1ccccc1)c1ccccc1)c1ccco1	i	7*	-15	1.8	i	i
O=C(/C=C/c1ccccc1)NC(=S)Nc1ccc(N2CCOCC2)c(Cl)c1	i	i	-11	0.74	i	i
CNCc1ccccc1Sc1ccc(OC)cc1	i	i	-3	0.29	i	i
O=c1c2ccccc2nc(/C=C/c2ccccc2)n1CCCO	i	i	-7	2.7	i	i
COc1c(-c2ccc([N+](=O)[O-])cc2[N+](=O)[O-])c(=O)n(C)c(=O)n1C	i	i	-4	-0.09	i	i
COC(=O)C(Cc1ccc(O)cc1)N1Cc2ccccc2C1=O (stereo not drawn)	i	i	-4	-0.5	i	i
c1ccc2oc(-c3ccn[nH]3)cc2c1	i	i	6.9*	-1.3	i	i
O=C(Nc1ccc(C(=O)Oc2ccccc2)c(O)c1)c1ccccc1	i	i	-1	0.7	-7.2*	i
Cc1ccc(NC(=O)CSCC(=O)N2CCN(Cc3ccc4c(c3)OCO4)CC2)cc1	i	i	-6	-0.68	i	i
O=C(Nc1cccc(-c2nc3ccccc3s2)c1)c1cc(-n2cnnc2)ccc1Cl	i	6*	-18	1.6	i	i
CCCN(CC(=O)Nc1ccccc1C)C(=O)CC(NC(=O)c1ccccc1)c1ccccc1 (stereo not drawn)	i	i	-7	0	i	i
CCn1c(/C=C/Nc2ccccc2)[n+](CC)c2cc(Cl)c(Cl)cc21	i	i	-28	-7*	i	i
